The term Kd denotes a measure of binding affinity in units of concentration. Broadly, the Ki is the equilibrium dissociation constant of an inhibitor or competing ligand from its target. A lower Ki goes with higher affinity.

For five molecules, Kd and Ki results are on record in ChEMBL document CHEMBL1141973, “6'-Methylpyrido[3,4-b]norhomotropane: synthesis and outstanding potency in relation to the alpha4beta2 nicotinic receptor pharmacophore model” (Bioorg Med Chem Lett, 2005).

Assay type in all cases: cell-based
Assay [1] is described as follows: Dissociation constant for nicotinic acetylcholine receptor alpha4-beta2 of mouse M10 cells; n=3. Put shortly:
(§1)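 α4β2 receptor immunoisolated with mAb 270 from mouse fibroblast M10 cells. Competition binding against (−)-[³H]nicotine at 7 nM. Ki was obtained from IC50 by Cheng–Prusoff, Ki = IC50/(1 + [L]/KD), with KD 3.8 nM.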

Assay [2] is described as follows: Binding affinity for nicotinic acetylcholine receptor alpha4-beta2 from mouse M10 cells; n=3. The procedure, abridged:
as §1

The target in assay [3] is T1, Neuronal acetylcholine receptor subunit alpha-7 (Homo sapiens, UniProt P36544). Kind of assay: Dissociation constant for nicotinic acetylcholine receptor alpha 7 from human neuroblastoma SH-SY5Y cells; n=3.
Assay [4] addresses T1, Neuronal acetylcholine receptor subunit alpha-7. Nature of the assay: Binding affinity for nicotinic acetylcholine receptor alpha 7 from human neuroblastoma SH-SY5Y cells; n=3.

T1 sequence (P36544 whole entry): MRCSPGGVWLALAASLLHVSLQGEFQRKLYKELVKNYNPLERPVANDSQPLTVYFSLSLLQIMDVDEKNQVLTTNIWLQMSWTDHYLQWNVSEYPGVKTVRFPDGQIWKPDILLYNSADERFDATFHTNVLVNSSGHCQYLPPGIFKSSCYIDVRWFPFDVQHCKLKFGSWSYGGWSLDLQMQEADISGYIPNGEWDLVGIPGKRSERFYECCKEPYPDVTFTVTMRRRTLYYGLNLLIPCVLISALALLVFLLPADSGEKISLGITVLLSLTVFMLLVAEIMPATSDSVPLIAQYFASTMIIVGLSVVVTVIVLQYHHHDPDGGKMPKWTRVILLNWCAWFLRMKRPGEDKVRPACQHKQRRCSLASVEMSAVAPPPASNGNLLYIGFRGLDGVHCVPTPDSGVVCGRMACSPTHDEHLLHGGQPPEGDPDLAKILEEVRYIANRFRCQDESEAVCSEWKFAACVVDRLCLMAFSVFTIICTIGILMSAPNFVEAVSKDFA

For the molecule `CN1CCC[C@@H]1c1cccnc1` [R-NICOTINE], the Kd in assay [1] stood at 0.0038 µM. Moreover, the inhibition constant Ki in assay [2] came to 2.5 nM.
Consider `c1cc2c(cn1)C1CCC(CC2)N1` (racemic), for which the equilibrium dissociation constant (Kd) in assay [1] was found to be 0.00308 µM; in assay [3] it was 0.00106 µM. Besides, the Ki in assay [4] is more than 100 µM; in assay [2], 1.3 nM.
For `Cc1cc2c(cn1)C1CCC(CC2)N1` (racemic), in that order: 0.00039 µM, 0.00106 µM, approximately 1000 µM and 0.39 nM.
Consider `c1cncc([C@@H]2CCCN2)c1` (racemic) [NORNICOTINE], for which the Kd in assay [3] was 0.00106 µM. Further, the Ki was determined as 138 µM in assay [4] and 14 nM in assay [2].
With `Clc1ccc(C2CC3CCC2N3)cn1` (racemic) [EPIBATIDINE], the dissociation constant (Kd) in assay [1] was 0.00308 µM; in assay [3] it was 0.00106 µM. In assay [2], this molecule had a Ki of 0.035 nM.
